Data as given in ChEMBL document CHEMBL1127054, “3-Aryl-2-(3'-substituted-1',2',4'-oxadiazol-5'-yl)tropane analogues of cocaine: affinities at the cocaine binding site at the dopamine, serotonin, and norepinephrine transporters” (J Med Chem, 1993).

Assays:
[1] = target: Monoamine transporters; Norepininephrine & dopamine (Rattus norvegicus) (UniProt P23977+Q9WTR4); experiment: Ratio between norepinephrine and Dopamine transporter; type: protein assay
[2] = target: Monoamine transporters; serotonin & dopamine (Rattus norvegicus) (UniProt P31652+P23977); experiment: Ratio between serotonin transporter and Dopamine transporter; type: protein assay
[3] = target: Norepinephrine transporter (Rattus norvegicus, UniProt Q9WTR4); experiment: Binding affinity towards norepinephrine transporter by displacement of [3H]nisoxetine radioligand from rat brain
[4] = target: Sodium-dependent serotonin transporter (Rattus norvegicus, UniProt P31652); experiment: Binding affinity towards serotonin transporter by displacement of [3H]- paroxetine radioligand from rat brain
In short: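 Midbrain tissue (1.5 mg original wet weight) with 0.2 nM [3H]paroxetine in 50 mM Tris, 120 mM NaCl, 5 mM KCl, pH 7.4, for 90 min at room temperature; nonspecific binding defined with 1 μM citalopram. Terminated by filtration through polyethylenimine-soaked GF/B filters with ice-cold buffer washes. Mean ± SE of four triplicate experiments.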

[5] = target: Sodium-dependent dopamine transporter (Rattus norvegicus, UniProt P23977); experiment: Binding affinity towards Dopamine transporter by displacement of [3H]WIN-35428 radioligand from rat brain
Chain of Sodium-dependent dopamine transporter (P23977 whole entry): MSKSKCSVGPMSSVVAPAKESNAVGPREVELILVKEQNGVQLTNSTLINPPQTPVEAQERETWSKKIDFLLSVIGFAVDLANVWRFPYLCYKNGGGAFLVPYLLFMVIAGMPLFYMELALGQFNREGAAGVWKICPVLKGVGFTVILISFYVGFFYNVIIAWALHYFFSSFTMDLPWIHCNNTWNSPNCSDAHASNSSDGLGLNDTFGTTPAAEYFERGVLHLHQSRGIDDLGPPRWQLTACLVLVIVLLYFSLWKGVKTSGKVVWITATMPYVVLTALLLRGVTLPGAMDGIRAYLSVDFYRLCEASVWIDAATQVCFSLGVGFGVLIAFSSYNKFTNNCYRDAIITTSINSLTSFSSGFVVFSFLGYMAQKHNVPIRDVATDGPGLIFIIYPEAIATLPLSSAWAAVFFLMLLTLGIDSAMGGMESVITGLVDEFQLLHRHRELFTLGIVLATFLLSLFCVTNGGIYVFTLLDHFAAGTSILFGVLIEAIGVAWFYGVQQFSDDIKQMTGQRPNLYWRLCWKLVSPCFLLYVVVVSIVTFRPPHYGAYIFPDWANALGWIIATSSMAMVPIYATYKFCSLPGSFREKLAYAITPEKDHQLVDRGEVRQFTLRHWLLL

Chain of Sodium-dependent serotonin transporter (P31652 whole entry): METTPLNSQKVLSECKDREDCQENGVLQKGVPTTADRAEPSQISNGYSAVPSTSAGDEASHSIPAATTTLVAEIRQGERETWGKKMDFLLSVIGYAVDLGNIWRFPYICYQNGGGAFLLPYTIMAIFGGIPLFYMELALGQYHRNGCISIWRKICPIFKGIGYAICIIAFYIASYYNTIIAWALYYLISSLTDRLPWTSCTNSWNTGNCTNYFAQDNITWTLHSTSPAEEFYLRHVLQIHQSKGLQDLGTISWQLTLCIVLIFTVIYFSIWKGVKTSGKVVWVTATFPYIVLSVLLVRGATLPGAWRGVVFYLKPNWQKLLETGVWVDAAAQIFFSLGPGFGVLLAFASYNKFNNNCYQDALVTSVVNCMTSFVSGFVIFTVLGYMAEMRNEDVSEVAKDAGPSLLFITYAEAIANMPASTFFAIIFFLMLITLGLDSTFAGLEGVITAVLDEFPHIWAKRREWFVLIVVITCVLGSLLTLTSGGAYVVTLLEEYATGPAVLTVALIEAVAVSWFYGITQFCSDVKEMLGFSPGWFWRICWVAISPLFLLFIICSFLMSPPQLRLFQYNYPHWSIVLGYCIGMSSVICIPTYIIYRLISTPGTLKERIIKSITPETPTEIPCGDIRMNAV
Chain of Monoamine transporters; serotonin & dopamine (Rattus norvegicus) (P23977 whole entry, looked up): as the sequence (P23977 whole entry) above
Chain of Monoamine transporters; serotonin & dopamine (Rattus norvegicus) (P31652 whole entry, looked up): as the sequence (P31652 whole entry) above
Chain of Norepinephrine transporter (Q9WTR4 whole entry): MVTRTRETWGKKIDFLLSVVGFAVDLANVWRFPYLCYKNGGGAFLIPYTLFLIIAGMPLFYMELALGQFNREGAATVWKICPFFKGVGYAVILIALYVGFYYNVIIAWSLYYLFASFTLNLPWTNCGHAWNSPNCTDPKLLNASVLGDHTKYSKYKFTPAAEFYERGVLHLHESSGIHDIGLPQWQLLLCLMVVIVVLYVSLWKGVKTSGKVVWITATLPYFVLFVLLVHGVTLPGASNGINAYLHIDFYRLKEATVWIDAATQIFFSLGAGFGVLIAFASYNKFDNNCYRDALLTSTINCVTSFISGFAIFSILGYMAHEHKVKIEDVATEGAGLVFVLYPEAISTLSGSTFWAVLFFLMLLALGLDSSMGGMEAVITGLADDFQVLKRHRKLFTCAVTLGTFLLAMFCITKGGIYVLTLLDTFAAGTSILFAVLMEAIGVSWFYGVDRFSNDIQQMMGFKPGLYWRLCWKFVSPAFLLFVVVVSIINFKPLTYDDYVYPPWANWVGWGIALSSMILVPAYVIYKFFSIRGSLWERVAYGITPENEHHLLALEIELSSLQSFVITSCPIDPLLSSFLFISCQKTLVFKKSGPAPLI

| Structure (SMILES) | Ratio [1] | Ratio [2] | IC50 [3] [µM] | IC50 [4] [µM] | IC50 [5] [µM] |
| --- | --- | --- | --- | --- | --- |
| Cc1noc(C2C3CC[C@H](C[C@@H]2c2ccccc2)N3C)n1 (stereo in doubt; 8) [listing 1 of 2 here] | 42 | 243 |  |  |  |
| CN1C2CC[C@@H]1C[C@H](c1ccc(Cl)cc1)C2c1nc(-c2ccc(Br)cc2)no1 (some centres undefined) | 532 | 31 | 1.83 | 0.106 | 0.00344 |
| CC(C)OC(=O)C1C2CC[C@H](C[C@@H]1c1ccc(Cl)cc1)N2C (some centres undefined) | 551 |  | 0.778 | 1.4 | 0.00141 |
| Cc1noc(C2C3CC[C@H](C[C@@H]2c2ccccc2)N3C)n1 (stereo in doubt; 7) [listing 1 of 2 here] |  |  | 35.8 | 29.4 | 0.204 |
| Cc1noc(C2C3CC[C@H](C[C@@H]2c2ccccc2)N3C)n1 (stereo in doubt; 5a) [listing 1 of 2 here] | 79 | 38 |  |  |  |
| Cc1noc(C2C3CC[C@H](C[C@@H]2c2ccccc2)N3C)n1 (stereo in doubt; 7) [listing 2 of 2 here] | 176 | 144 |  |  |  |
| CN1C2CC[C@@H]1C[C@H](c1ccc(Cl)cc1)C2c1nc(-c2ccccc2)no1 (some centres undefined) | 151 | 120 | 0.245 | 0.195 | 0.00162 |
| Cc1noc(C2C3CC[C@H](C[C@@H]2c2ccccc2)N3C)n1 (stereo in doubt; 6) [listing 1 of 2 here] |  |  | 71 | 33.1 | 1.03 |
| Cc1noc(C2C3CC[C@H](C[C@@H]2c2ccc(Cl)cc2)N3C)n1 (some centres undefined) |  |  | 0.363 | 2.58 |  |
| Cc1ccc([C@H]2C[C@H]3CCC(C2C(=O)Oc2ccccc2)N3C)cc1 (some centres undefined) | 1780 |  | 5.83 | 24.5 | 0.00327 |
| COc1ccc(-c2noc(C3C4CC[C@H](C[C@@H]3c3ccc(Cl)cc3)N4C)n2)cc1 (some centres undefined) | 461 | 186 | 0.835 | 0.337 | 0.00181 |
| Cc1noc(C2C3CC[C@H](C[C@@H]2c2ccccc2)N3C)n1 (stereo in doubt; 6) [listing 2 of 2 here] | 69 | 32 |  |  |  |
| COC(=O)[C@@H]1C2CC[C@H](C[C@@H]1c1ccccc1)N2C |  |  | 0.92 |  |  |
| Cc1noc(C2C3CC[C@H](C[C@@H]2c2ccccc2)N3C)n1 (stereo in doubt; 8) [listing 2 of 2 here] |  |  | 6.99 | 40.6 | 0.167 |
| CC(C)c1noc(C2C3CC[C@H](C[C@@H]2c2ccc(Cl)cc2)N3C)n1 (some centres undefined) | 23 | 577 | 0.135 | 3.46 | 0.006 |
| CN1C2CCC1C(C(=O)Oc1ccccc1)C(c1ccc(Cl)cc1)C2 (centres undefined) | 1490 |  | 2.96 |  | 0.00199 |
| Cc1noc(C2C3CC[C@H](C[C@@H]2c2ccccc2)N3C)n1 (stereo in doubt; 5a) [listing 2 of 2 here] |  |  | 7.88 | 3.83 | 0.1 |
| CN1C2CC[C@@H]1C[C@H](c1ccc(Cl)cc1)C2c1nc(-c2ccc(Cl)cc2)no1 (some centres undefined) | 1000 | 100 | 4.07 | 0.404 | 0.00406 |
| Cc1ccc([C@H]2C[C@H]3CCC(C2c2nc(-c4ccccc4)no2)N3C)cc1 (some centres undefined) | 26 | 459 | 0.06 | 1.07 | 0.00233 |
